Results published in ChEMBL document CHEMBL4229555, “Design, synthesis and structure-activity relationship study of novel naphthoindolizine and indolizinoquinoline-5,12-dione derivatives as IDO1 inhibitors” (Bioorg Med Chem, 2018).

What was measured:
[1] = target: T1, Indoleamine 2,3-dioxygenase 1 (Homo sapiens, UniProt P14902); test: Inhibition of IDO1 (unknown origin) assessed as reduction in N'-formlylkynurenine formation at 1 uM using D-Tryptophan as substrate in presence of ascorbate and methylene blue relative to control
Target sequence in this assay (P14902 whole entry, looked up): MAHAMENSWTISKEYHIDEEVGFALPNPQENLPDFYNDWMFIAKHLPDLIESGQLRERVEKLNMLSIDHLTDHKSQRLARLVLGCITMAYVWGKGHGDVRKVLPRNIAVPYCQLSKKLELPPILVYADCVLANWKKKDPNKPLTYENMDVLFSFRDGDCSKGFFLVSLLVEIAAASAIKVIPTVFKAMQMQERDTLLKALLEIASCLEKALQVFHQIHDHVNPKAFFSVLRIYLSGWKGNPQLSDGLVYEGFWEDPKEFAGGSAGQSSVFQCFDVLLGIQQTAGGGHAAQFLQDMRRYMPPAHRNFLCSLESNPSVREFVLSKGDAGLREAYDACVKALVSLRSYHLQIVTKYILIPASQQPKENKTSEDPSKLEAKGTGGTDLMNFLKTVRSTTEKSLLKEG

[2] = target: T2, Tryptophan 2,3-dioxygenase (Homo sapiens, UniProt P48775); test: Inhibition of recombinant TDO (unknown origin) assessed as reduction in N-formylkynurenine formation using L-Tryptophan as substrate after 75 mins by UV absorption method
Method in brief: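 Recombinant TDO reaction at room temperature in TDO assay buffer with 200 μM L-tryptophan and inhibitor, incubated 75 min; N-formylkynurenine measured by UV absorbance at 321 nm. Blank used buffer in place of enzyme. IC50 from nonlinear regression with normalized dose-response fit.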
Target sequence in this assay (P48775 whole entry): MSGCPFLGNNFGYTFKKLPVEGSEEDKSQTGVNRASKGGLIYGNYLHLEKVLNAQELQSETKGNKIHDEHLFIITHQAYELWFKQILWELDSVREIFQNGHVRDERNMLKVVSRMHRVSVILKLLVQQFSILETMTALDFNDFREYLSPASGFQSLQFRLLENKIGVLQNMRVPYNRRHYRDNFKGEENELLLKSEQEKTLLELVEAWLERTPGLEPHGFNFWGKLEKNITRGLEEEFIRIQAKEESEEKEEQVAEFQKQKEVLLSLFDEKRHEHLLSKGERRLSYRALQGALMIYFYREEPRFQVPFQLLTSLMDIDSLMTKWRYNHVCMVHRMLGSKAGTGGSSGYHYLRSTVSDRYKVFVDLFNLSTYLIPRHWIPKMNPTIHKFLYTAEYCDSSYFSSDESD

[3] = target: T1, Indoleamine 2,3-dioxygenase 1; test: Inhibition of IDO1 (unknown origin) assessed as reduction in N'-formlylkynurenine formation using D-Tryptophan as substrate in presence of ascorbate and methylene blue; conditions: in the assay text read “ascorbate” for “aspartate”
Method in brief: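 Room-temperature reaction: 20 nM IDO, 2 mM D-Trp, 20 mM ascorbate, 3.5 μM methylene blue, 0.2 mg/mL catalase in 50 mM potassium phosphate pH 6.5. Initial rates tracked continuously by absorbance rise at 321 nm (N'-formylkynurenine); IC50 by nonlinear regression, normalized dose-response fit.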
Target sequence in this assay (P14902 whole entry): as the sequence (P14902 whole entry, looked up) above

[4] = target: T1, Indoleamine 2,3-dioxygenase 1; test: Inhibition of IFN-gamma-stimulated IDO1 in human HeLa cells at 1 uM after 24 hrs by Ehrlich's reagent based assay relative to control; assay type: cell-based
Method in brief: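 IFN-γ (100 ng/mL, 24 h) induction of IDO1 in HeLa cells plated at 40,000/well after 24 h adherence; inhibitor in DMSO, 24 h incubation. Reaction ended with 30% TCA, heated 30 min at 50 °C, centrifuged, supernatant reacted with Ehrlich reagent 10 min at room temperature; read at 490 nm.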
Target sequence in this assay (P14902 whole entry, looked up): as above

[5] = target: T1, Indoleamine 2,3-dioxygenase 1; test: Inhibition of IFN-gamma-stimulated IDO1 in human HeLa cells after 24 hrs by Ehrlich's reagent based assay; assay type: cell-based
Method in brief: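 HeLa cells (40,000/well) adhered 24 h, stimulated with 100 ng/mL human recombinant IFN-γ for 24 h, then given inhibitor in DMSO from 10 μM top dose, 3-fold dilutions to 0.1 μM, for 24 h. Stopped with 30% TCA, 30 min at 50 °C, centrifuged; supernatant mixed with Ehrlich reagent 10 min at room temperature, absorbance at 490 nm.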
Target sequence in this assay (P14902 whole entry): as the sequence (P14902 whole entry, looked up) above

[6] = target: T2, Tryptophan 2,3-dioxygenase; test: Inhibition of recombinant TDO (unknown origin) assessed as reduction in N-formylkynurenine formation at 10 uM using L-Tryptophan as substrate after 75 mins by UV absorption method relative to control
Method in brief: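 Room-temperature UV assay: recombinant TDO with 200 μM L-tryptophan in TDO assay buffer plus inhibitor, 75 min incubation, then absorbance at 321 nm for N-formylkynurenine. Buffer substituted for TDO as blank.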
Target sequence in this assay (P48775 whole entry, looked up): as the sequence (P48775 whole entry) above

[7] = tested on: HeLa; test: Cytotoxicity against human HeLa cells after 48 hrs by MTT assay; assay type: functional, cell-based
Method in brief: (§1)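 Cells seeded at 3-4 × 10^3 per well and incubated overnight, then exposed to compounds added from 10 mM DMSO stock for 48 h; 1% DMSO as negative control.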

[8] = tested on: HEK-293T; test: Cytotoxicity against HEK293T cells after 48 hrs by MTT assay; assay type: cell-based; conditions: Homo sapiens
Method in brief: as §1

[9] = tested on: MCF7; test: Cytotoxicity against human MCF7 cells after 48 hrs by MTT assay; assay type: functional, cell-based; conditions: MCF7, 48 h
Method in brief: as §1

| SMILES | inhibition [1] [%] | IC50 [3] [nM] | inhibition [4] [%] | also measured |
| --- | --- | --- | --- | --- |
| Cc1ccccc1NC(=O)c1c2c(n3ccccc13)C(=O)c1cccnc1C2=O | 64 | 134 | 38 | IC50 [2]: > 100 µM; IC50 [5]: 2660 nM |
| O=C1c2ncccc2C(=O)c2c1c(C(=O)O)c1ccccn21 | 58 | 1190 | – | – |
| O=C1c2ccccc2C(=O)c2c1c(C(=O)NCCO)c1ccccn21 | 22 | – | – | – |
| CSc1ccn2c3c(c(C(=O)NCCN(C)C)c2c1)C(=O)c1ncccc1C3=O | 80.5 | 39 | 77 | IC50 [5]: 372 nM |
| CN(C)CCNC(=O)c1c2c(n3ccccc13)C(=O)c1cccnc1C2=O | 77 | 188 | 81 | inhibition [6]: 88%; IC50 [2]: 7.15 µM; IC50 [5]: 1240 nM |
| NS(=O)(=O)NCCNC1=NON/C1=C(/NO)Nc1ccc(F)c(Br)c1 | – | 73 | 96 | IC50 [5]: 7 nM |
| CC(C)OC(=O)c1c2c(n3ccccc13)C(=O)c1ccccc1C2=O | 13 | – | – | – |
| COc1cccc2c1C(=O)c1c(O)c3c(c(O)c1C2=O)C[C@@](O)(C(=O)CO)C[C@@H]3O[C@H]1C[C@H](N)[C@H](O)[C@H](C)O1 [DOXORUBICIN] | – | – | – | IC50 [7]: 660 nM; IC50 [8]: 1130 nM |
| COC(=O)c1c2c(n3ccccc13)C(=O)c1cccc(O)c1C2=O | 77 | 87 | 12 | – |
| CCOC(=O)c1c2c(n3ccccc13)C(=O)c1ncccc1C2=O | 35 | – | – | – |
| O=C(O)c1cccc(NC(=O)c2c3c(n4ccccc24)C(=O)c2cccnc2C3=O)c1 | 71.5 | 390 | – | IC50 [2]: > 100 µM |
| Cc1ccn2c3c(c(C(=O)O)c2c1)C(=O)c1cccnc1C3=O | 70 | 394 | – | – |
| CN(C)CCNC(=O)c1c2c(n3ccccc13)C(=O)c1ncccc1C2=O | 78 | 127 | 43 | inhibition [6]: 91%; IC50 [2]: 3.35 µM; IC50 [5]: 738 nM |
| COC(=O)c1c2c(n3ccccc13)C(=O)c1ncccc1C2=O | 65 | 438 | – | – |
| COc1ccn2c3c(c(C(=O)O)c2c1)C(=O)c1ncccc1C3=O | 47 | – | – | – |
| O=C1c2cccnc2C(=O)c2c1c(Cc1ccccc1)c1ccccn21 | 34 | – | – | – |
| Cc1ccccc1NC(=O)c1c2c(n3ccccc13)C(=O)c1ncccc1C2=O | 74 | 427 | – | IC50 [2]: > 100 µM |
| O=C1c2ncccc2C(=O)c2c1c(Cc1ccccc1)c1ccccn21 | 56 | – | – | – |
| CN(C)CCNC(=O)c1c2c(n3ccccc13)C(=O)c1cccc(O)c1C2=O | 29 | – | – | – |
| COC(=O)c1c2c(n3ccccc13)C(=O)c1cccnc1C2=O | 69 | 448 | – | – |

| SMILES | inhibition [1] [%] | IC50 [3] [nM] | inhibition [4] [%] | also measured |
| --- | --- | --- | --- | --- |
| O=C1c2cccnc2C(=O)c2c1c(C(=O)Nc1cccc(Cl)c1)c1ccccn21 | 29.5 | – | – | – |
| O=C1c2cccnc2C(=O)c2c1c(C(=O)O)c1cc(I)ccn21 | 67 | 117 | 12 | – |
| O=C1c2cccnc2C(=O)c2c1c(C(=O)Nc1ccccc1)c1ccccn21 | 68 | 361 | – | IC50 [2]: 7.3 µM |
| CN(C)CCNC(=O)c1c2c(n3ccccc13)C(=O)c1ccccc1C2=O | 27 | – | – | – |
| O=C1c2ncccc2C(=O)c2c1c(C(=O)Nc1ccccc1)c1ccccn21 | 62 | 119 | 25 | IC50 [2]: > 100 µM |
| CN(C)CCCNC(=O)c1c2c(n3ccccc13)C(=O)c1ccccc1C2=O | 24 | – | – | – |
| Cc1ccn2c3c(c(C(=O)O)c2c1)C(=O)c1ncccc1C3=O | 54 | – | – | – |
| O=C1c2ncccc2C(=O)c2c1c(C(=O)O)c1cc(I)ccn21 | 67 | 420 | – | – |
| CCOC(=O)c1c2c(n3ccccc13)C(=O)c1cccnc1C2=O | 61 | 977 | – | inhibition [6]: 14% |
| CSc1ccn2c3c(c(C(=O)NCCN(C)C)c2c1)C(=O)c1cccnc1C3=O | 72.5 | 50 | 42 | IC50 [5]: 1080 nM |
| O=C1c2ncccc2C(=O)c2c1c(C(=O)Nc1cccc(Cl)c1)c1ccccn21 | 34 | – | – | – |
| O=C1c2ccccc2C(=O)c2c1c(C(=O)O)c1ccccn21 | 61 | 714 | – | – |
| NC(=S)NNC(=O)c1c2c(n3ccccc13)C(=O)c1ncccc1C2=O | 74.5 | 23 | 22 | IC50 [7]: > 20000 nM; IC50 [2]: 1.2 µM; IC50 [9]: > 20 µM; IC50 [8]: > 20000 nM |
| O=C1c2c(O)cccc2C(=O)c2c1c(C(=O)O)c1ccccn21 | 60 | – | – | – |
| CCOC(=O)c1c2c(n3ccccc13)C(=O)c1ccccc1C2=O | 68 | 332 | – | – |
| O=C(O)c1cccc(NC(=O)c2c3c(n4ccccc24)C(=O)c2ncccc2C3=O)c1 | 74.5 | 148 | 9 | IC50 [2]: 41.6 µM |
| O=C1c2ccccc2C(=O)c2c1c(C(=O)NCCCO)c1ccccn21 | 15 | – | – | – |
| COc1ccn2c3c(c(C(=O)O)c2c1)C(=O)c1cccnc1C3=O | 69 | 299 | – | – |
| COC(=O)c1c2c(n3ccccc13)C(=O)c1ccccc1C2=O | 77 | 156 | 24 | inhibition [6]: 40% |
| O=C1c2cccnc2C(=O)c2c1c(C(=O)O)c1ccccn21 | 70 | 288 | – | inhibition [6]: 28% |
